From paper PMC6133083 (European Journal of Drug Metabolism and Pharmacokinetics, 2018)

Columns and labels:
[1] = FVB mice, microemulsion dosing; cited from earlier work
P-gp/BCRP = conditions: humans, oral dosing; cited from earlier work
[2] = system: P-gp/BCRP at the non-human primate BBB; conditions: intravenous administration; cited from earlier work
human P-gp = conditions: cited from earlier work
human BCRP = conditions: cited from earlier work
P-gp at the BBB [3] = conditions: rats, plasma concentration; cited from earlier work
P-gp at the BBB [4] = conditions: humans, cited from earlier work
[5] = Tolerability of tariquidar administration in rats; type: in vivo, Sprague–Dawley rats; conditions: 15 mg/kg single dose, intravenous, oral or intraperitoneal
P-gp at the human BBB = conditions: humans, P-gp inhibition at the BBB, plasma concentration; cited from earlier work
[6] = type: in vivo, Sprague–Dawley rats
Summary of the method: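 Male Sprague–Dawley rats (10–12 weeks, 0.31–0.48 kg), n = 5/group, given 15 mg/kg once as solution or microemulsion by gavage or i.p. injection. The solution only was also given as an i.v. tail-vein bolus under isoflurane. Sublingual blood was drawn at 0.5, 1, 2, 4, 8 and 24 h. Plasma was methanol-precipitated and assayed by LC–MS/MS (calibration 0.005–10 µg/mL). Cmax, Tmax and trapezoidal AUC0–24 came from non-fitted data, expressed relative to i.v.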

[7] = rats and monkeys, after intravenous [14C]tariquidar; cited from earlier work
[8] = humans, after intravenous administration; cited from earlier work
[9] = Sprague-Dawley, rat, plasma, iv, 15 mg/kg
[10] = intraperitoneal dosing, both formulations pooled, rats
[11] = oral dosing irrespective of formulation, rats

COc1cc2c(cc1OC)CN(CCc1ccc(NC(=O)c3cccc4c(=O)c5cccc(OC)c5[nH]c34)cc1)CC2 [elacridar]
oral bioavailability [1]: 47%
effect on brain uptake of [11C]erlotinib (P-gp/BCRP): failed to increase brain uptake
increase in brain distribution of [11C]erlotinib [2]: 3.5 fold

COc1cc2c(cc1OC)CN(CCc1ccc(NC(=O)c3cc(OC)c(OC)cc3NC(=O)c3cnc4ccccc4c3)cc1)CC2 [tariquidar]
in vitro EC50 for inhibition of its own transport (human P-gp): 0.011 mg/L
in vitro EC50 for inhibition of its own transport (human BCRP; human BCRP): 0.201 mg/L
ratio of EC50 for human BCRP to EC50 for human P-gp (human BCRP; inhibition of its own transport, in vitro): approximately 20 fold
in vivo half-maximum effect concentration (EC50) to increase brain uptake of (R)-[11C]verapamil (P-gp at the BBB [3]): 0.545 ± 0.03 mg/L
increase in brain distribution of (R)-[11C]verapamil and [11C]N-desmethyl-loperamide (P-gp at the BBB [4]; PET, continuous intravenous infusion): up to fivefold increases
effect on brain distribution of [11C]N-desmethyl-loperamide (P-gp at the BBB [4]; orally administered tariquidar): failed to reveal an effect
tolerability [5]: well tolerated by all animals
in vivo EC50 (P-gp at the human BBB): 1.454 mg/L
AUC(0-t) [6, 9]: 25.2 µg·h/mL
Cmax [6, 9]: 1.9 µg/mL
Tmax [6, 9]: 30 min
concentration at 30 min [6, 9]: 1.91 ± 0.29 µg/mL
mean AUC0–24 as % of value after intravenous dosing [6, 10]: ~97%
mean Cmax as % of value after intravenous dosing [6, 10]: approximately 80%
mean AUC0–24 as % of value after intravenous exposure [6, 11]: ~79%
mean Cmax as % of value after intravenous exposure [6, 11]: approximately 65%
tariquidar-related material in plasma existing as unchanged parent compound [7]: > 95%
tariquidar metabolites in plasma [8]: no tariquidar metabolites were found in plasma
